Broadly, the Km is the substrate concentration at which the rate is half of its maximum. As usually defined, the kcat is the number of substrate molecules converted per active site and unit of time at saturation.

Active and inactive are the calls of the source. No cut-off for these calls is given here.

The subject of series [1] is C[C@@]1(F)[C@H](O)[C@@H](COP(=O)(O)OP(=O)(O)OP(=O)(O)O)O[C@H]1n1ccc(=O)[nH]c1=O. Kind of series: (§1) Activity of HCV NS5B polymerase S282T mutant. As to conditions: Hepacivirus hominis. Summed up: (§2)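 Recombinant HCV NS5B S282T (21-aa C-terminally truncated, E. coli-expressed, metal-affinity purified) in a de novo steady-state RNA synthesis assay on an unprimed minus-IRES RNA template. Run at 27°C in 50 mM HEPES pH 7.5 with 5 mM MgCl2 and 2 mM DTT. For the CTP analog, UTP/GTP/ATP were fixed at 10/100/100 μM while 32P-CTP and the inhibitor were varied. For the UTP analog, CTP/ATP/GTP were fixed at 10/100/100 μM while 32P-UTP and the inhibitor were varied.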

Series [2] relates to C[C@@]1(F)[C@H](O)[C@@H](COP(=O)(O)OP(=O)(O)OP(=O)(O)O)O[C@H]1n1ccc(N)nc1=O. The series is described as §1. As to conditions: Hepacivirus hominis. The method in brief:
as §2

Series [3] deals with Huh-7. Nature of the series: Ratio of Kcat to Km for cloned NDPK in human HuH7 cells assessed as formation of […] triphosphate by spectrophotometry. Type of series: cell-based.
In series [4] the test system is Hepacivirus hominis. Nature of the series: Activity of wild type HCV NS5B polymerase. The method in brief: (§3)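 De novo RNA synthesis by NS5B lacking 21 C-terminal residues, in 50 mM HEPES pH 7.5 with 5 mM MgCl2 and 2 mM DTT at 27°C. Template was unprimed minus-IRES RNA, 2.8 μg each of enzyme and template. CTP 10 μM, ATP and GTP 100 μM; 32P-UTP and inhibitor were varied. Aliquots were quenched with EDTA/NaCl/citrate.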

Series [5] relates to Hepacivirus hominis. Nature of the series: Ratio of Ki to Km for wild type HCV NS5B polymerase. The method in brief:
as §3

The subject of series [6] is RNA-directed RNA polymerase (Hepacivirus hominis), O39930 [S282T]. Nature of the series: Ratio of Ki to Km for HCV NS5B polymerase S282T mutant. Summed up:
as §2

The subject of series [7] is Hepacivirus hominis. Kind of series: Fold resistance, ratio of Ki/Km for HCV NS5B polymerase S282T mutant to Ki/Km for wild type HCV NS5B polymerase. The method in brief:
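Ki and Km were measured for wild-type and S282T NS5B (C-terminal Δ21) by steady-state de novo RNA synthesis. Conditions were an unprimed minus-IRES template, 27°C, 50 mM HEPES pH 7.5, 5 mM MgCl2, 2 mM DTT, and varied 32P-labelled natural NTP with varied inhibitor. Fold resistance = (Ki/Km mutant)/(Ki/Km wild type).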

Series [8] relates to Huh-7. Nature of the series: Ratio of Kcat to Km for cloned NDPK in human HuH7 cells assessed as formation of RO2433 triphosphate by spectrophotometry. Type of series: cell-based. Summed up: (§4)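 Recombinant human kinase read out by PK/LDH coupling, following NADH oxidation at 340 nm. Rates were measured over varied substrate levels and fitted for steady-state parameters.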

Series [9] has as its target Creatine kinase B-type (Homo sapiens) (UniProt P12277). Nature of the series: Activity of human creatine kinase isoform BB assessed as formation of RO2433 triphosphate at 200 uM.
The species entered for series [10] is Homo sapiens. Nature of the series: Activity of human creatine kinase isoform MB assessed as formation of RO2433 triphosphate at 200 uM.
Series [11] concerns the target Creatine kinase M-type (Homo sapiens) (UniProt P06732). Kind of series: Activity of human creatine kinase isoform MM assessed as formation of RO2433 triphosphate at 200 uM.
In series [12] the target is T1, Phosphoglycerate kinase (Saccharomyces cerevisiae S288c) (UniProt P00560).
T1 sequence (whole entry): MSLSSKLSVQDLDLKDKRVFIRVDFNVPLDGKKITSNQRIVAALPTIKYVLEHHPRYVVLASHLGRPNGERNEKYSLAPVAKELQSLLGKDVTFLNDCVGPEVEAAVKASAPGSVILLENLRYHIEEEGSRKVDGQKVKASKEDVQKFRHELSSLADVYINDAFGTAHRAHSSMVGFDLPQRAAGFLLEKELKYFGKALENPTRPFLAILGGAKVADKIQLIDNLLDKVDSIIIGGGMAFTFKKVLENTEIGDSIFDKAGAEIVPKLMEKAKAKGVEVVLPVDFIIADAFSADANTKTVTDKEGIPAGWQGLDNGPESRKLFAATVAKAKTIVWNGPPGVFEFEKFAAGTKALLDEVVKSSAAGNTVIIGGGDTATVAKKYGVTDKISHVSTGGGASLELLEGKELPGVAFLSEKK
Nature of the series: Activity of yeast 3-phosphoglycerate kinase assessed as formation of RO2433 triphosphate at 200 uM.

The subject of series [13] is Hepatitis C virus. Kind of series: Antiviral activity against wild type HCV infected in human HuH7 cells assessed as inhibition of viral RNA replication after 4 days by replicon assay in absence of DCTD inhibitor zedularine. It counts as functional. As to conditions: Hepacivirus hominis; Huh-7. Summed up: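 Clone A Huh-7 replicon cells at 1,500 cells/well, without G418. Threefold serial compound dilutions were given with or without 100 μM zebularine, for 4 days at 37°C in 5% CO2. Replicon RNA was quantified by single-step multiplex RT-PCR, and activity was taken as ΔCT relative to the no-drug control.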
In general terms: A replicon is a self-replicating genome or part of one, used to study replication in cells.

Series [14] deals with Hepatitis C virus. Kind of series: Antiviral activity against HCV harboring NS5B polymerase S282T mutation infected in human HuH7 cells assessed as inhibition of viral RNA replication after 4 days by replicon assay in absence of DCTD inhibitor zedularine. Type of series: functional. As to conditions: Hepacivirus hominis; Huh-7. Summed up:
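Huh-7 clone A subgenomic replicon cells carrying NS5B S282T (selected by serial passage with 2′-C-methyladenosine) were seeded at 1,500 cells/well without G418. Threefold compound dilutions were added alone or with 100 μM zebularine, followed by 4 days at 37°C, 5% CO2. Replicon RNA was quantified by single-step multiplex RT-PCR, and activity was taken as ΔCT versus the no-drug control to give EC90.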

For series [15], the system named is Huh-7. Kind of series: Activity of cloned NDPK in human HuH7 cells assessed as formation of uridine triphosphate by spectrophotometry. It counts as cell-based. The method in brief:
as §4

Series [16] deals with Huh-7. Kind of series: Ratio of Kcat to Km for cloned NDPK in human HuH7 cells assessed as formation of uridine triphosphate by spectrophotometry. Type of series: cell-based. The method in brief:
as §4

Series [17] has as its target T2, Uridine-cytidine kinase 1 (Homo sapiens) (UniProt Q9HA47).
T2 sequence (whole entry): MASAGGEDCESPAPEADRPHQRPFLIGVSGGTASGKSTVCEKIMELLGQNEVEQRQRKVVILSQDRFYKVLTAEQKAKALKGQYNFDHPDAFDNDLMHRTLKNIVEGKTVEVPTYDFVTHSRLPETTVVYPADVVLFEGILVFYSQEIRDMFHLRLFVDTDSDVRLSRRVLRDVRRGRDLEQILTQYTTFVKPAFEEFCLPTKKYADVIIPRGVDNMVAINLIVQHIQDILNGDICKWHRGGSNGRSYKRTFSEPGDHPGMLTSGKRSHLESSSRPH
Kind of series: Activity of cloned uridine-cytidine kinase 1 in human HuH7 cells up to 1 mM. Type of series: cell-based. As to conditions: Huh-7.

Series [18] concerns the target Deoxycytidine kinase (Homo sapiens) (UniProt P27707). Kind of series: Activity of cloned deoxycytidine kinase in human HepG2 cells up to 1 mM. It counts as cell-based.
In series [19] the target is T3, Thymidine kinase, cytosolic (Homo sapiens) (UniProt P04183).
T3 sequence (whole entry): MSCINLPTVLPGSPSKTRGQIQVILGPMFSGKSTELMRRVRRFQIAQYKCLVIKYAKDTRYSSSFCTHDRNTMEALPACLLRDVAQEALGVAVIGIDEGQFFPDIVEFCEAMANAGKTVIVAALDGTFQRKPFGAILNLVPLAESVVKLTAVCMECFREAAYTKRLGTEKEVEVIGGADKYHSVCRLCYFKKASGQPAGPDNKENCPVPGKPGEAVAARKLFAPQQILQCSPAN
Kind of series: Activity of thymidine kinase 1 up to 1 mM.

Series [20] addresses T4, Thymidine kinase 2, mitochondrial (Homo sapiens) (UniProt O00142).
T4 sequence (whole entry): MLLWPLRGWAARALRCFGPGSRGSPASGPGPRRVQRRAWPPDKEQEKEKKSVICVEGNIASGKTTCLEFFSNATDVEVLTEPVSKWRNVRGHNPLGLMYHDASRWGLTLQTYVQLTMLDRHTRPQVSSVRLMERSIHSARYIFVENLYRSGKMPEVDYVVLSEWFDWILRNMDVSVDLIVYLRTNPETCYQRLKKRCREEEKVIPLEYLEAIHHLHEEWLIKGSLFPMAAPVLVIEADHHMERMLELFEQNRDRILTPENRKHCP
Nature of the series: Activity of thymidine kinase 2 up to 1 mM.

For series [21], the system named is C[C@@]1(F)[C@H](O)[C@@H](CO)O[C@H]1n1ccc(N)nc1=O. Kind of series: Ratio of Kcat to Km for cloned 2'-deoxycytidine kinase in human HepG2 cells assessed as formation of formation of […] monophosphate by spectrophotometry. It counts as cell-based.

Sequence of Deoxycytidine kinase (Homo sapiens) (P27707 whole entry, looked up): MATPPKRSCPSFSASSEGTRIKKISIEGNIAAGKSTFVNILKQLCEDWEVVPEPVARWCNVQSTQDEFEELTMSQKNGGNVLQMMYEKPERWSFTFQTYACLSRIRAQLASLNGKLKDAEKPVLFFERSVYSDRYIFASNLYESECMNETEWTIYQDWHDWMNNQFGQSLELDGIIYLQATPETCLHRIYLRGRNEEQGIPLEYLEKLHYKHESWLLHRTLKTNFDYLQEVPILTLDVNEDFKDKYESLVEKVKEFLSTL
Sequence of Deoxycytidine kinase (Homo sapiens), P27707 (P27707 whole entry): as the sequence (P27707 whole entry, looked up) above
Sequence of Creatine kinase M-type (Homo sapiens) (P06732 whole entry, canonical isoform): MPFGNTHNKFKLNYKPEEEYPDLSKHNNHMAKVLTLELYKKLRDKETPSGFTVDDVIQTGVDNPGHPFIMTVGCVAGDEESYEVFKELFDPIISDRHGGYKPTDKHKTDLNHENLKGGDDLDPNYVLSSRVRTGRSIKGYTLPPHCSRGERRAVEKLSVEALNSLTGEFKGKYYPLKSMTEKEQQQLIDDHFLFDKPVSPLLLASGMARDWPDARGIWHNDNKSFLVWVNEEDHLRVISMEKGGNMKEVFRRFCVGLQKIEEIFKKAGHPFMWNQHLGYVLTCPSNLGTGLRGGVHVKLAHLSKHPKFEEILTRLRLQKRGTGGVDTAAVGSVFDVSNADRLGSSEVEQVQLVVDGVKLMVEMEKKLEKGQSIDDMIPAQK
Sequence of Creatine kinase B-type (Homo sapiens) (P12277 whole entry, canonical isoform): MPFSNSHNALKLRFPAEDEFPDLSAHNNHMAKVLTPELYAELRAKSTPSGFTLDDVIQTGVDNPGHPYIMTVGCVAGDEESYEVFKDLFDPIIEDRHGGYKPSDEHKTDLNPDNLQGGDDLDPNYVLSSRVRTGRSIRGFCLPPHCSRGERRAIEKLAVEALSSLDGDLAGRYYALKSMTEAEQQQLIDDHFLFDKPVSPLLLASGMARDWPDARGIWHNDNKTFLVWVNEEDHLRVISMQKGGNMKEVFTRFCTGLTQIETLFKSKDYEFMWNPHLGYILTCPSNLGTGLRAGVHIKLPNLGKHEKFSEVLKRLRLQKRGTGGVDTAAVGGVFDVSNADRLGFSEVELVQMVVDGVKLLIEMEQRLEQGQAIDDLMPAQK

Consider “RNA-directed RNA polymerase (Hepacivirus hominis), O39930 S282T”, for which the Michaelis constant (Km) in series [1] was 0.15 µM; in series [2], 0.052 µM.

Consider `C[C@@]1(F)[C@H](O)[C@@H](COP(=O)(O)OP(=O)(O)O)O[C@H]1n1ccc(N)nc1=O`, for which the kcat/Km in [3] is 15000 M⁻¹ s⁻¹.

In the case of `C[C@@]1(F)[C@H](O)[C@@H](COP(=O)(O)OP(=O)(O)OP(=O)(O)O)O[C@H]1n1ccc(N)nc1=O`, the Michaelis constant (Km) in [4] stood at 0.074 µM. Further, the Ki/Km in [5] amounted to 0.8; in [6] it was 6. For the same compound, in series [7], the Ratio was 7.5.

Regarding `C[C@@]1(F)[C@H](O)[C@@H](COP(=O)(O)OP(=O)(O)O)O[C@H]1n1ccc(=O)[nH]c1=O`, the kcat/Km in series [8] is 46000 M⁻¹ s⁻¹. Besides, the outcome in series [9], in series [10], in series [11] and in series [12] was inactive.

Regarding `C[C@@]1(F)[C@H](O)[C@@H](COP(=O)(O)O)O[C@H]1n1ccc(=O)[nH]c1=O`, the outcome in [13] and in series [14] was Active.

Take `C[C@@]1(F)[C@H](O)[C@@H](COP(=O)(O)OP(=O)(O)OP(=O)(O)O)O[C@H]1n1ccc(=O)[nH]c1=O`: the Ki/Km in [5] came to 6.2; in [6], 147. Besides, in series [7], the Ratio was 23.7.

For `O=c1ccn([C@@H]2O[C@H](COP(=O)(O)OP(=O)(O)O)[C@@H](O)[C@H]2O)c(=O)[nH]1`, in series [15], the Km amounted to 156 µM and the kcat came out at 145 s⁻¹. In addition, in series [16], the kcat/Km is 930000 M⁻¹ s⁻¹.

For `C[C@@]1(F)[C@H](O)[C@@H](CO)O[C@H]1n1ccc(=O)[nH]c1=O`, the outcome in series [17], in [18], in series [19] and in series [20] was inactive.

Consider “Deoxycytidine kinase (Homo sapiens), P27707”, for which the kcat/Km in [21] came to 1.9 ×10⁻⁴ /µM/s.
